We go through 16 compounds from ChEMBL document CHEMBL1914431, “Discovery of a novel series of nonacidic benzofuran EP1 receptor antagonists” (Bioorg Med Chem Lett, 2011).

Each structure is given as a SMILES string. Converted amounts (≈) assume the structure as drawn. The source made the active and inactive calls. The calls are words filed in the database; no cut-off is given here.

Series [1] concerns the target T1, Prostaglandin E2 receptor EP1 subtype (Homo sapiens, UniProt P34995).
T1 sequence (P34995 whole entry): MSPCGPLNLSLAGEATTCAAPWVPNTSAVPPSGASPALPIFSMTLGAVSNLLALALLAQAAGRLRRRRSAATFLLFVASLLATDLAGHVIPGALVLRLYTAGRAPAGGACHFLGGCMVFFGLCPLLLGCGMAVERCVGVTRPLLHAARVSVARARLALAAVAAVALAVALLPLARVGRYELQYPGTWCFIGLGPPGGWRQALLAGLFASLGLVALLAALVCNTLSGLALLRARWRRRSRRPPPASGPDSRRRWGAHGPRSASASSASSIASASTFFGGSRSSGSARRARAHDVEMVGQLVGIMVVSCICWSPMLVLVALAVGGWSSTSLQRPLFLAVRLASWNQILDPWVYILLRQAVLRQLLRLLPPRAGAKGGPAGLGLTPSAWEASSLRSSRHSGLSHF
Briefly: Displacement of [3H]PGE2 from human prostanoid EP1 receptor expressed in CHO-K1 cells after 30 mins by topcount liquid scintillation counting. The series is classed as cell-based. An outline of the steps:
(§1)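 Radioligand binding at the EP1 receptor. Either [3H]-GW875240X or [3H]-PGE2 is the displaced ligand. Values are pIC50, means of at least three experiments.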

The target of series [2] is T1, Prostaglandin E2 receptor EP1 subtype. Briefly: Displacement of [3H]GW875240X from human prostanoid EP1 receptor expressed in CHO-K1 cells after 45 mins by topcount liquid scintillation counting. The series is classed as cell-based. An outline of the steps: as §1
In a further series the test system is Liver microsomes. Briefly: Intrinsic clearance in human liver microsomes. The series is classed as ADME, Microsome. (In general: Microsomes from liver hold many membrane-bound enzymes, among them those of drug oxidation.)
A further series has as its system Brain. Briefly: Fraction unbound in brain of po dosed rat complete Freund's adjuvant-induced inflammatory pain model. The format is ADME, organism-based. As to conditions: in vivo.
The nature of series [3]: Drug level in brain of rat complete Freund's adjuvant-induced inflammatory pain model at 10 mg/kg, po after 1 hr. The series is classed as ADME, organism-based. Set-up: dose 10 mg/kg, route oral. As to conditions: read-out: Drug uptake. An outline of the steps:
(§2)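 Blood and brain samples are taken from CFA rats after oral dosing in 1% methylcellulose. Sampling is at 1 h post-dose, and at 3 h in the 5 mg/kg study. Concentrations are in µM or nM, n = 7 or n = 6 for blood and n = 3 for brain. The brain:blood ratio is calculated from the same rats.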

The nature of series [4]: Blood clearance in rat at 1 mg/kg, iv. The format is ADME, organism-based. Set-up: dose 1 mg/kg, route intravenous.
Series [5] relates to Rattus norvegicus. Briefly: Analgesic activity in rat chronic joint pain model at 30 mg/kg, po bid. The format is functional, organism-based. Set-up: dose 30 mg/kg. The method, boiled down: (§3)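 Rat joint pain model of chronic inflammatory pain. Oral dosing b.i.d. at 1, 3, 10 and 30 mg/kg, or at 0.3, 1, 3 and 10 mg/kg. Reversal of hypersensitivity is scored, with statistical significance testing, and ED50 is calculated.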

The nature of series [6]: Ratio of drug level in brain to blood in rat complete Freund's adjuvant-induced inflammatory pain model at 10 mg/kg, po after 1 hr. As to conditions: read-out: BBR. Set-up: dose 10 mg/kg, route oral. The series is classed as ADME, organism-based. The method, boiled down:
as §2

Series [7] is described as follows: Solubility of the compound in fasted state simulated intestinal fluid after 1 hr. The format is physicochemical. An outline of the steps:
(§4)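 Solubility is measured after 1 h in water, SGF, FaSSIF and FeSSIF, in µg/mL.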

For series [8], the system named is Rattus norvegicus. Briefly: Analgesic activity in rat assessed as reversal of complete Freund's adjuvant-induced inflammatory pain at 10 mg/kg, po after 1 hr post dose. The format is functional. An outline of the steps: (§5)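 Rat CFA inflammatory pain model. Oral dosing in 1% methylcellulose. Hypersensitivity reversal is read by weight bearing, at 1 h post-dose. The 5 mg/kg study was also read at 3 h. Dose-response groups were 3, 10 and 30 mg/kg, or 1, 3 and 10 mg/kg, with ED50 derived. Celecoxib at 10 mg/kg po served as the standard.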

Series [9] in a line: Half life in rat at 1 mg/kg, iv. Set-up: dose 1 mg/kg, route intravenous. The series is classed as ADME, organism-based. As to conditions: in vivo.
The nature of series [10]: Solubility of the compound in simulated gastric fluid after 1 hr. The series is classed as physicochemical. The method, boiled down:
as §4

Series [11] is described as follows: Solubility of the compound in water after 1 hr. The series is classed as physicochemical. The method, boiled down: as §4
A short description of series [12]: Volume of distribution at steady state in rat at 1 mg/kg, iv. Set-up: dose 1 mg/kg, route intravenous. The conditions noted are these: in vivo, read-out: Vdss. The format is ADME, organism-based.
The nature of series [13]: Lipophilicity, log D of compound at pH 7.4 by shake flask method. The series is classed as physicochemical. As to conditions: buffer. An outline of the steps: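 Log D is determined by the shake flask method at pH 7.4.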
Series [14] in a line: Drug level in blood of rat complete Freund's adjuvant-induced inflammatory pain model at 10 mg/kg, po after 1 hr. The format is ADME, organism-based. Set-up: dose 10 mg/kg, route oral. The conditions noted are these: read-out: Drug uptake. The method, boiled down:
as §2

The next series concerns Blood. Briefly: Fraction unbound in blood of po dosed rat complete Freund's adjuvant-induced inflammatory pain model. The series is classed as ADME, organism-based. As to conditions: in vivo.
Series [15] concerns Rattus norvegicus. Briefly: Analgesic activity in po dosed rat assessed as reversal of complete Freund's adjuvant-induced inflammatory pain after 1 hr post dose. The format is functional. An outline of the steps: as §5
For series [16], the system named is Rattus norvegicus. Briefly: Analgesic activity in po dosed rat chronic joint pain model. The format is functional. The method, boiled down: as §3

In general, IC50 refers to the midpoint of a concentration-inhibition curve. Read a high IC50 as a need for much substance. A word on the clearance: it is a measure of how efficiently the substance is removed, as volume per time. In general, solubility refers to the concentration that dissolves in the medium under given conditions. Read a high solubility as much dissolved substance. By half-life is commonly meant how long it takes for the measured level to halve. By logD is commonly meant the decadic logarithm of the distribution of all forms, ionised or not, between an organic phase and buffer at a given pH. Read a low logD as a more hydrophilic compound. The term ED50 denotes the dose that gives a 50% effect, or the effect in half of the subjects.

In turn, `Cc1cc(C(=O)O)nn1Cc1cc(Cl)cn2cc(C(C)C)cc12` gave an IC50 in series [1] of 126 nM. In other words, the sub-micromolar range.
In series [2], `Cc1cc(NC(=O)C2CCNCC2)nn1Cc1cc(Cl)cc2cc(-c3ccccc3)oc12` had an IC50 of 100 nM.
Take `Cc1cc(C(=O)O)nn1Cc1cc(Cl)cn2nc(C(C)C)cc12`: the IC50 in [2] was more than 1000 nM.
`Cc1cc(NC(=O)CC2CCNCC2)nn1Cc1cc(Cl)cc2cc(-c3ccccc3)oc12`: the IC50 in series [2] was 63.1 nM.
Consider `Cc1cc(C(=O)O)nn1Cc1cc(Cl)cc2cc(-c3ccccc3)oc12`, for which the IC50 in series [2] was 2 nM. This IC50 is about 32-fold lower than that of the compound before.
In series [2], `Cc1cc(C(=O)NC[C@H]2CCCO2)nn1Cc1cc(Cl)cc2cc(-c3ccccc3)oc12` had an IC50 of 6.31 nM.
Turning to `Cc1cc(C(=O)O)nn1Cc1cc(Cl)cn2cc(C(C)C)nc12`, the IC50 in [1] is 501 nM.
Regarding `Cc1cc(C(=O)O)nn1Cc1cc(Cl)cc2cc(C(C)(C)C)oc12`, the IC50 in series [2] is 63.1 nM.
Compound `Cc1cc(C(=O)O)nn1Cc1cc(Cl)cc2oc(C(C)C)cc12` showed a half-maximal inhibitory concentration (IC50) in series [2] of 251 nM. This IC50 lies about 4-fold higher than the previous one.
Compound `Cc1cc(C(=O)NN2CCOCC2)nn1Cc1cc(Cl)cc2cc(-c3ccccc3)oc12` had a CL in the series on Liver microsomes of 1.1 mL/min/g. Besides, the Fu is on record as 0.17% with Brain and 0.662% in the series with Blood. In addition, the concentration at 1 h in series [3] was 3970 nM; in [14], 2340 nM. In [4], the clearance is 22 mL/min/kg. In series [2], the IC50 was 10 nM. Also, the outcome in the series with Rattus norvegicus [5] was Active. In addition, in series [6], the Kp at 1 h stood at 1.7. Further, the results for the solubility at 1 h in series [7], in [10] and in series [11] were 382 µg/mL (≈ 847 µM), 227 µg/mL (≈ 503 µM) and 171 µg/mL (≈ 379 µM), respectively. Besides, the Activity in the series with Rattus norvegicus [8] was 49%. In addition, the half-life in [9] is 2.1 h. Moreover, the Vd in series [12] turned out to be 3.5 L/kg. Besides, in series [13], the logD worked out at 3.
Consider `Cc1cc(C(=O)NC(C)(C)C)nn1Cc1cc(Cl)cc2cc(-c3ccccc3)oc12`, for which the Fu with Brain is given as 0.017%; with Blood it was 0.028%. The concentration at 1 h in series [3] was determined as 112 nM; in [14], 381 nM. This compound yielded a clearance in [4] of 28 mL/min/kg. The compound further showed an IC50 in [2] of 10 nM. Besides, the ED50 in the series on Rattus norvegicus [15] was 5 mg/kg; in the series with Rattus norvegicus [16] it was 0.6 mg/kg. Also, the Kp at 1 h in series [6] was 0.3. Further, the Activity in the series with Rattus norvegicus [8] worked out at 95%. Further, the half-life in series [9] was 4.2 h. Moreover, the Vd in series [12] was determined as 4.3 L/kg. The pH-dependent lipophilicity (logD) in series [13] came to 2.9.
Turning to `Cc1cc(C(=O)NC2CC2)nn1Cc1cc(Cl)cc2cc(-c3ccccc3)oc12`, the half-inhibitory concentration (IC50) in series [2] was 5.01 nM. That is a single-digit nanomolar value.
As to `Cc1cc(C(=O)NC2CCNCC2)nn1Cc1cc(Cl)cc2cc(C(C)C)oc12`, in series [1], the IC50 is 794 nM.
Compound `Cc1cc(C(N)=O)nn1Cc1cc(Cl)cc2cc(-c3ccccc3)oc12` showed an IC50 in [2] of 5.01 nM. This counts as single-digit nanomolar.
Compound `Cc1cc(C(=O)NCC2CCNCC2)nn1Cc1cc(Cl)cc2cc(-c3ccccc3)oc12` gave an IC50 in [2] of 20 nM.
Regarding `Cc1cc(C(=O)N[C@H]2CC[C@H](O)CC2)nn1Cc1cc(Cl)cc2cc(-c3ccccc3)oc12`, in series [2], the IC50 was 7.94 nM.
